ChEMBL document CHEMBL1165950, “Design and synthesis of new potent anticancer pyrazoles with high FLT3 kinase inhibitory selectivity” (Bioorg Med Chem, 2010)

How the values were obtained:
Type in all cases: functional
[1] = test system: UACC-62; test: Cytotoxicity against human UACC62 cells assessed as cell growth at 100 nM after 48 hrs by sulforhodamine B assay; settings: UACC-62, 48 h, read-out: Activity
[2] = test system: MDA-MB-231; test: Cytotoxicity against human MDA-MB-231 cells assessed as cell growth at 0.001 uM after 48 hrs by sulforhodamine B assay; settings: MDA-MB-231, 48 h, read-out: Activity
[3] = test system: CAKI-1; test: Cytotoxicity against human Caki1 cells assessed as cell growth at 100 nM after 48 hrs by sulforhodamine B assay; settings: CAKI-1, 48 h, read-out: Activity
[4] = test system: TK-10; test: Cytotoxicity against human TK10 cells assessed as cell growth at 100 nM after 48 hrs by sulforhodamine B assay; settings: TK-10, 48 h, read-out: Activity
[5] = test system: SNB-19; test: Cytotoxicity against human SNB19 cells assessed as cell growth at 10 uM; settings: read-out: Activity
In short: (§1)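 NCI-60 screen: cells grown in RPMI 1640 with 5% FBS and 2 mM L-glutamine, plated at 5000–40,000 cells/well according to doubling time, and preincubated 24 h at 37 °C, 5% CO2. The single 10 µM dose (DMSO stock) was added, then incubated 48 h. Cells were TCA-fixed and stained with 0.4% SRB, read at 515 nm, and growth % calculated against time-zero and control plates.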

[6] = test system: MDA-MB-231; test: Cytotoxicity against human MDA-MB-231 cells assessed as cell growth at 10 uM; settings: read-out: Activity; in short: as §1
[7] = test system: T47D; test: Cytotoxicity against human T47D cells assessed as cell growth at 10 uM; settings: read-out: Activity; in short: as §1
[8] = test system: CCRF-CEM; test: Cytotoxicity against human CCRF-CEM cells assessed as cell growth at 0.001 uM after 48 hrs by sulforhodamine B assay; settings: read-out: Activity
In short: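 NCI-60 five-dose screen. Cells were grown in RPMI 1640 with 5% FBS and 2 mM L-glutamine, plated at 5000–40,000 cells/well and preincubated for 24 h. Time-zero plates were TCA-fixed. DMSO-solubilized drug was added at five concentrations (10-fold or ½-log serial dilutions) for 48 h at 37 °C, 5% CO2. Cells were TCA-fixed, stained with 0.4% SRB and read at 515 nm. Percent growth used time-zero, control and test absorbances.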

[9] = test system: SNB-75; test: Cytotoxicity against human SNB75 cells assessed as cell growth at 1 uM after 48 hrs by sulforhodamine B assay; settings: SNB-75, 48 h, read-out: Activity
[10] = test system: Malme-3M; test: Cytotoxicity against human MALME-3M cells assessed as cell growth at 1 uM after 48 hrs by sulforhodamine B assay; settings: read-out: Activity
[11] = test system: HOP-62; test: Cytotoxicity against human HOP62 cells assessed as cell growth at 0.001 uM after 48 hrs by sulforhodamine B assay; settings: HOP-62, 48 h, read-out: Activity
[12] = test system: HOP-92; test: Cytotoxicity against human HOP92 cells assessed as cell growth at 0.001 uM after 48 hrs by sulforhodamine B assay; settings: HOP-92, 48 h, read-out: Activity
[13] = test system: EKVX; test: Cytotoxicity against human EKVX cells assessed as cell growth at 0.01 uM after 48 hrs by sulforhodamine B assay; settings: read-out: Activity
[14] = test system: NCI-H460; test: Cytotoxicity against human NCI-H460 cells assessed as cell growth at 0.001 uM after 48 hrs by sulforhodamine B assay; settings: NCI-H460, 48 h, read-out: Activity
[15] = test system: SF-295; test: Cytotoxicity against human SF295 cells assessed as cell growth at 0.001 uM after 48 hrs by sulforhodamine B assay; settings: SF-295, 48 h, read-out: Activity
[16] = test system: EKVX; test: Growth inhibition of human EKVX cells after 48 hrs by sulforhodamine B assay; settings: for CC50: read-out: LC50 (the source's name)
In short: (§2)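 NCI five-dose SRB assay in RPMI 1640 with 5% FBS and 2 mM L-glutamine. Cells were preincubated 24 h, then exposed 48 h at 37 °C to five concentrations (10-fold or half-log serial dilutions from DMSO stocks). TCA fixation, SRB staining, and absorbance at 515 nm followed. IC50 was taken where [(Ti−Tz)/(C−Tz)]×100 = 50, with Tz as time-zero cell density.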

[17] = test system: NCI-H460; test: Growth inhibition of human NCI-H460 cells after 48 hrs by sulforhodamine B assay; settings: NCI-H460, 48 h; for CC50: read-out: LC50 (the source's name)
In short: (§3)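 NCI 60-cell screen, five-dose mode. Cells grown in RPMI 1640 with 5% FBS and 2 mM L-glutamine and plated at 5000-40,000 cells/well according to doubling time. After 24 h preincubation, a Tz plate was TCA-fixed. Five concentrations (10-fold or 1/2 log dilutions) were applied for 48 h at 37 °C. SRB staining read at 515 nm. IC50 taken from [(Ti-Tz)/(C-Tz)]×100 = 50.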

[18] = test system: SF-268; test: Growth inhibition of human SF268 cells after 48 hrs by sulforhodamine B assay; settings: SF-268, 48 h; for CC50: read-out: LC50 (the source's name); in short: as §3
[19] = test system: 786-0; test: Growth inhibition of human 786-0 cells after 48 hrs by sulforhodamine B assay; settings: 786-0, 48 h; for CC50: read-out: LC50 (the source's name); in short: as §2
[20] = test system: HL-60(TB); test: Cytotoxicity against human HL-60(TB) cells assessed as cell growth at 100 nM after 48 hrs by sulforhodamine B assay; settings: HL-60, 48 h, read-out: Activity
In short: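 NCI 60-cell panel. Cells are grown in RPMI 1640 with 5% FBS and 2 mM L-glutamine, seeded at 5000–40,000 cells/well according to doubling time, and preincubated 24 h. Time-zero plates are TCA-fixed. Compound from DMSO stock is given at five 10-fold or 1/2-log concentrations for 48 h at 37 °C, 5% CO2. Suspension cells are fixed with 80% TCA (final 16%) and SRB-stained, with absorbance at 515 nm. Percent growth is derived from Tz, control and test readings.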

[21] = test system: MDA-MB-468; test: Growth inhibition of human MDA-MB-468 cells after 48 hrs by sulforhodamine B assay; settings: MDA-MB-468, 48 h; in short: as §3
[22] = test system: NCI-H226; test: Cytotoxicity against human NCI-H226 cells assessed as cell growth at 10 uM; settings: read-out: Activity; in short: as §1
[23] = test system: NCI-H522; test: Cytotoxicity against human NCI-H522 cells assessed as cell growth at 10 uM; settings: read-out: Activity; in short: as §1
[24] = test system: SF-268; test: Cytotoxicity against human SF268 cells assessed as cell growth at 10 uM after 48 hrs by sulforhodamine B assay; settings: SF-268, 48 h, read-out: Activity
[25] = test system: M14; test: Cytotoxicity against human M14 cells assessed as cell growth at 10 uM after 48 hrs by sulforhodamine B assay; settings: M14, 48 h, read-out: Activity
[26] = test system: OVCAR-3; test: Cytotoxicity against human OVCAR-3 cells assessed as cell growth at 10 uM after 48 hrs by sulforhodamine B assay; settings: OVCAR-3, 48 h, read-out: Activity
[27] = test system: OVCAR-8; test: Cytotoxicity against human OVCAR8 cells assessed as cell growth at 10 uM after 48 hrs by sulforhodamine B assay; settings: OVCAR-8, 48 h, read-out: Activity

| SMILES | growth at 0.1 µM [1] [%] | growth at 0.001 µM [2] [%] | growth at 0.1 µM [3] [%] | growth at 0.1 µM [4] [%] | growth at 10 µM [5] [%] | growth at 10 µM [6] [%] | growth at 10 µM [7] [%] | growth at 0.001 µM [8] [%] | growth at 1 µM [9] [%] | growth at 1 µM [10] [%] | growth at 0.001 µM [11] [%] | growth at 0.001 µM [12] [%] | growth at 0.01 µM [13] [%] | growth at 0.001 µM [14] [%] | growth at 0.001 µM [15] [%] | GI50 [16] [µM] | TGI [16] [µM] | CC50 [16] [µM] | GI50 [17] [nM] | CC50 [17] [µM] | also measured |
| --- | --- | --- | --- | --- | --- | --- | --- | --- | --- | --- | --- | --- | --- | --- | --- | --- | --- | --- | --- | --- | --- |
| COc1cc(C)cc(-c2c(-c3ccnc(-c4ccc(C(C)=O)cc4)c3)cnn2CC#N)c1 | 89 | 99 | 86 | 111 | 73.7 | 63.8 | 45.6 | 96 | -5 | 36 | 94 | 84 | 97 | 104 | 98 | 5.8 | > 100 | > 100 | 2410 | > 100 | GI50 [18]: 3.14 µM; TGI [18]: > 100 µM; CC50 [18]: > 100 µM; GI50 [19]: 3.11 µM; TGI [19]: > 100 µM; CC50 [19]: > 100 µM; growth at 0.1 µM [20]: 88%; GI50 [21]: 1430 nM; LC50 (concentration giving 50% net cell kill) [21]: 2130 nM; TGI [21]: 3.87 µM; growth at 10 µM [22]: 83.7%; growth at 10 µM [23]: 45%; growth at 10 µM [24]: 23%; growth at 10 µM [25]: 2%; growth at 10 µM [26]: -17%; growth at 10 µM [27]: 10% |
| COc1cc(C)cc(-c2c(-c3ccnc(-c4ccc(N(C)C)cc4)c3)cnn2CC#N)c1 | 37 | 101 | -21 | 44 | 26.5 | 18.7 | 46.5 | 95 | 10 | 40 | 99 | 26 | 81 | 93 | 83 | 0.29 | > 100 | > 100 | 57.7 | 4.99 | TGI [17]: 0.282 µM; GI50 [18]: 0.302 µM; TGI [18]: > 100 µM; CC50 [18]: > 100 µM; GI50 [19]: 0.0853 µM; TGI [19]: > 100 µM; CC50 [19]: > 100 µM; growth at 0.1 µM [20]: -26%; GI50 [21]: 26.1 nM; LC50 (concentration giving 50% net cell kill) [21]: 1040 nM; TGI [21]: 0.0798 µM; growth at 10 µM [22]: 39.8%; growth at 10 µM [23]: -23.6%; growth at 10 µM [24]: 20%; growth at 10 µM [25]: -7%; growth at 10 µM [26]: 1%; growth at 10 µM [27]: 8% |
| Cc1cc(O)cc(-c2nn(CC#N)cc2-c2ccnc(-c3ccc(N(C)C)cc3)c2)c1 | 87 | 99 | 85 | 125 | 46.4 | 40.8 | 17.7 | 97 | -22 | 27 | 92 | 80 | 86 | 109 | 93 | 3.92 | 92.8 | > 100 | 2790 | 70.5 | TGI [17]: 10.2 µM; GI50 [18]: 3.55 µM; TGI [18]: 16.9 µM; CC50 [18]: 77.9 µM; GI50 [19]: 3.41 µM; TGI [19]: 16.6 µM; CC50 [19]: > 100 µM; growth at 0.1 µM [20]: 98%; GI50 [21]: 1630 nM; LC50 (concentration giving 50% net cell kill) [21]: 9940 nM; TGI [21]: 4.02 µM; growth at 10 µM [22]: 35.8%; growth at 10 µM [23]: 14.5%; growth at 10 µM [24]: -58%; growth at 10 µM [25]: -75%; growth at 10 µM [26]: -70%; growth at 10 µM [27]: -5% |
